Data taken from ChEMBL document CHEMBL1148153, “New 3-O-acyl betulinic acids from Strychnos vanprukii Craib” (J Nat Prod, 2004).

Tests used:
[1] = Cytotoxicity against human HOG.R5 cells at 40 ug/ml after 4 days; type: cell-based; settings: 96 h
In short: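 HOG.R5 cultures run in parallel with the infection assay, given identical test-agent concentrations with virus omitted. After 4 days, viability monitored by microscopic and fluorometric measurement and CC50 derived.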

CEM-SS = assay: Cytotoxicity against human CEM-SS cells at 40 ug/ml after 6 days by MTS assay; type: cell-based; settings: 144 h
In short: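 Run alongside the CPE assay as uninfected toxicity controls. CEM-SS cells at (2-3) × 10^4 cells/mL in RPMI 1640 with 10% heat-inactivated FBS and 4 mM L-glutamine, plus compound without virus. After 6 days at 37 °C, MTS/PES added (final 317 µg/mL and 50 µM) for 4 h. Absorbance at 490/650 nm gives % viability and CC50.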

[2] = tested on: Human immunodeficiency virus 1; assay: Antiviral activity against HIV1 3B infected in human CEM-SS cells assessed as inhibition of virus-induced cytopathic effect after 6 days by MTS assay; type: functional; settings: for EC50: Human immunodeficiency virus 1, 3B, 144 h, read-out: ED50 (the source's name)
In short: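 CEM-SS cells split 1:2 the day before, then washed and resuspended at (2-3) × 10^4 cells/mL in RPMI 1640 with 10% heat-inactivated FBS, 4 mM L-glutamine, penicillin/streptomycin. Compounds diluted in complete medium. HIV-1 IIIB added at ~2 ng p24/mL (MOI ~0.4). Incubated 6 days at 37 °C, 5% CO2. MTS/PES added (final 317 µg/mL and 50 µM) for 4 h. Read at 490/650 nm as % CPE reduction; five-concentration dose-response.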

HUVEC = assay: Cytotoxicity against HUVEC cells; type: functional; settings: Homo sapiens, read-out: ED50 (the source's name)
[3] = Cytotoxicity against human HOG.R5 cells after 4 days; type: cell-based
In short: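 GFP-based HOG.R5 reporter cells in microtiter wells treated with compounds without virus, in parallel with HIV-1 IIIB-infected (2.5 ng/mL p24) cultures. After 4 days, viability judged by combined microscopic and fluorometric measurement. CC50 = concentration mediating 50% cytotoxicity.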

[4] = Selectivity index, ratio of CC50 for human HOG.R5 cells to IC50 for HIV1 3B; type: functional
In short: (§1)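 GFP reporter HOG.R5 cells in microtiter wells infected with HIV-1 IIIB (2.5 ng/mL p24) with test agent present. Fluorescence read after 4 days. Selectivity index taken as CC50 in uninfected parallel HOG.R5 cultures divided by antiviral IC50.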

[5] = Cytotoxicity against human CEM-SS cells after 6 days by MTS assay; type: cell-based
In short: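 CEM-SS cells split 1:2 the day before, then washed and resuspended at (2-3) × 10^4 cells/mL in RPMI 1640 with 10% heat-inactivated FBS, 4 mM L-glutamine, penicillin/streptomycin. Compounds diluted in complete medium, virus omitted (toxicity controls). 6 days at 37 °C, 5% CO2; MTS/PES added (final 317 µg/mL and 50 µM), 4 h further, A490/650. CC50 = 50% cytotoxic concentration.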

Lu1 = assay: Cytotoxicity against human Lu1 cells; type: functional; settings: read-out: ED50 (the source's name)
Col2 = assay: Cytotoxicity against human Col2 cells; type: functional; settings: read-out: ED50 (the source's name)
KB = assay: Cytotoxicity against human KB cells; type: functional; settings: read-out: ED50 (the source's name)
LNCaP = assay: Cytotoxicity against human LNCAP cells; type: functional; settings: read-out: ED50 (the source's name)
SK-MEL-2 = assay: Cytotoxicity against human SK-MEL-2 cells; type: functional; settings: read-out: ED50 (the source's name)
[6] = Selectivity index, ratio of CC50 for human CEM-SS cells to IC50 for HIV1 3B; type: functional
In short: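 CEM-SS cells at (2-3) × 10^4 cells/mL in RPMI 1640/10% FBS infected with HIV-1 IIIB (~2 ng p24/mL, MOI ~0.4) in presence of compounds. After 6 days at 37 °C, viability by MTS/PES reduction (4 h, A490/650). ED50 is 50% cytoprotection against viral CPE. SI = CC50 in uninfected parallel cells / ED50.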

[7] = tested on: Human immunodeficiency virus 1; assay: Antiviral activity against HIV1 3B infected in human HOG.R5 cells after 4 days; type: functional, organism-based; settings: Human immunodeficiency virus 1, 3B, HOG.R5, 96 h; in short: as §1
[8] = tested on: Human immunodeficiency virus 1; assay: Antiviral activity against HIV1 3B infected in human CEM-SS cells assessed as inhibition of virus-induced cytopathic effect at 2.7 uM after 6 days by MTS assay; type: functional; settings: Human immunodeficiency virus 1, 3B, 144 h
In short: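 CEM-SS cells split 1:2 the day before, then washed and resuspended at (2-3) × 10^4 cells/mL in RPMI 1640 with 10% heat-inactivated FBS, glutamine and antibiotics. Infected with HIV-1 IIIB (~2 ng p24/mL, MOI ~0.4) alongside test agent. Incubated 6 days at 37 °C, 5% CO2. MTS/PES added (final 317 µg/mL and 50 µM) for 4 h. Absorbance read at 490/650 nm and reported as % CPE reduction.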

IC50 [7] [µM]	Compound	Activity [1]	Activity (CEM-SS)	EC50 [2] [µM]	EC50 (HUVEC) [µM]	CC50 at 96 h [3] [µM]	Ratio CC50/IC50 [4]	CC50 at 144 h [5] [µM]	EC50 (Lu1) [µM]	EC50 (Col2) [µM]	EC50 (KB) [µM]	EC50 (LNCaP) [µM]	EC50 (SK-MEL-2) [µM]	Ratio CC50/IC50 [6]	Activity [2]	inhibition at 2.7 µM [8] [%]
0.02	CC(C)Nc1cccnc1N1CCN(C(=O)c2cc3cc(NS(C)(=O)=O)ccc3[nH]2)CC1.CS(=O)(=O)O [DELAVIRDINE MESYLATE]	Non-toxic	Non-toxic	0.06												
8	C=C(C)[C@@H]1CC[C@]2(C(=O)O)CC[C@]3(C)[C@H](CC[C@@H]4[C@@]5(C)CC[C@H](OC(=O)/C=C\c6ccc(O)cc6)C(C)(C)[C@@H]5CC[C@]43C)[C@@H]12				6.8	15.9	2	< 1.7	11	6	4.3	3.2	3.8		Toxic	
14.4	C[C@H]1[C@H](C)CC[C@]2(C(=O)O)CC[C@]3(C)C(=CC[C@@H]4[C@@]5(C)CC[C@H](O)C(C)(C)[C@@H]5CC[C@]43C)[C@H]12 [URSOLIC ACID]					15.4	1	21.9								22
0.07	CCCc1cc(=O)oc2c3c(c4c(c12)OC(C)(C)C=C4)O[C@H](C)[C@@H](C)[C@@H]3O [CALANOLIDE A]	Non-toxic	Non-toxic	0.31												
0.09	Cc1c(O)cccc1C(=O)N[C@@H](CSc1ccccc1)[C@H](O)CN1C[C@H]2CCCC[C@H]2C[C@H]1C(=O)NC(C)(C)C	Non-toxic	Non-toxic	0.03												
5.6	C=C(C)[C@@H]1CC[C@]2(C(=O)O)CC[C@]3(C)[C@H](CC[C@@H]4[C@@]5(C)CC[C@H](OC(=O)/C=C/c6ccc(O)cc6)C(C)(C)[C@@H]5CC[C@]43C)[C@@H]12				5.3	14.3	3	< 1.7	12.1	6.6	5.5	5.7	4.2		Toxic	

More lines, now with the values behind:

Compound	IC50 [7] [µM]	Activity [1]	Activity (CEM-SS)	EC50 [2] [µM]	EC50 (HUVEC) [µM]	CC50 at 96 h [3] [µM]	Ratio CC50/IC50 [4]	CC50 at 144 h [5] [µM]	EC50 (Lu1) [µM]	EC50 (Col2) [µM]	EC50 (KB) [µM]	EC50 (LNCaP) [µM]	EC50 (SK-MEL-2) [µM]	Ratio CC50/IC50 [6]	Activity [2]	inhibition at 2.7 µM [8] [%]
Nc1ccn([C@@H]2CS[C@H](CO)O2)c(=O)n1 [LAMIVUDINE]		Non-toxic	Non-toxic	0.36												
C=C(C)[C@@H]1CC[C@]2(C(=O)O)CC[C@]3(C)[C@H](CC[C@@H]4[C@@]5(C)CC[C@H](O)C(C)(C)[C@@H]5CC[C@]43C)[C@@H]12 [BETULINIC ACID]	3.1			2	28.7	16.7	5	5.9	40.6	43.9	35.7	27.4	1.3	3		
C=C(C)[C@@H]1CC[C@]2(C(=O)O)CC[C@]3(C)[C@H](CC[C@@H]4[C@@]5(C)CC[C@H](OC(=O)/C=C/c6ccc(O)c(OC)c6)C(C)(C)[C@@H]5CC[C@]43C)[C@@H]12	5.1				9.5	13.4	3	< 1.6	8.5	5.4	2.5	3.2	3.8		Toxic	
C=C(C)[C@@H]1CC[C@]2(C(=O)O)CC[C@]3(C)[C@H](CC[C@@H]4[C@@]5(C)CC[C@H](OC(=O)/C=C\c6ccc(O)c(OC)c6)C(C)(C)[C@@H]5CC[C@]43C)[C@@H]12	11.1				6.2	22.2	2	< 1.6	15.7	7.4	5.4	5.2	3.8		Toxic	
